Apaf-1 inh: inhibitors of human Apaf-1 apoptosome | O14727 | reconstituted apoptosome caspase-3 activity, DEVD-Rh110 fluorescence | inhibition, % at 20 µM | 0.71% of 330,000 active; active = inhibition of at least 40% at 20 µM
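Material: cell-free apoptosome with Apaf-1, procaspase-3 and caspase-9; Buffer or medium: Hepes pH 7.5 with detergent and BSA; Reagent: cytochrome c trigger plus (Z-DEVD)2-Rh110 caspase-3 substrate; Times: compound with Apaf-1, dATP, procaspase-3 30 min, then 50 min reaction, room temperature; Technique: Rh110 fluorescence intensity.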
GSTO1 counter: blocks human GSTO1 in RBBP9 counter-screen; P78417; recombinant GSTO1, activity-based probe fluorescence polarization; inhibition, % at 5.96 µM; 1.1% of 300,000 active;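 active = inhibition above the campaign mean inhibition plus 3 SD, cut at about 35% in these data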
Target sequence (P78417 whole entry, looked up): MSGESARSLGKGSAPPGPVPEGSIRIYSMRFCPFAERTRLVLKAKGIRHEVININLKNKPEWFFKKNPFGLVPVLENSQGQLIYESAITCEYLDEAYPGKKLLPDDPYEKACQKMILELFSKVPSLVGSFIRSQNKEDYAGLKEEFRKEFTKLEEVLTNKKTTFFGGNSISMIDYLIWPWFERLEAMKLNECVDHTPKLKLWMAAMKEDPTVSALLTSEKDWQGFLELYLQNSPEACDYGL
Fh CTSL1 inh: blocks F. hepatica cathepsin L1 in PFM18AAP counter-screen; 0.49% of 300,000 active; inhibition, % at 5.96 µM; recombinant F. hepatica cathepsin L1, Z-Leu-Arg-MCA fluorescence;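 active = inhibition above the mean of all tested compounds plus 3 SD, set per screening campaign, cut at about 17% in these data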
UCH37 inh: inhibitors of human deubiquitinating enzyme UCH37; Q9Y5K5; purified proteasome/UCH37, Ub-AMC cleavage fluorescence; inhibition, % (no concentration beside the values); 0.33% of 330,000 active; AID 588478;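 active = mean inhibition over replicate wells above about 20%, limit read from the data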
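system = Proteasome-associated human UCH37 deubiquitinase | amount = 0.15 nM proteasome as dispensed | medium = pH 7.4 Tris-HCl (50 mM) with ovalbumin, ATP-MgCl2, DTT | incubation = 30 min preincubation with enzyme, 25 min cleavage at room temperature | detection = AMC fluorescence 355/460 nm | read-out basis = percent inhibition | controls = no-proteasome and no-compound wells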
PAD4 inh: PAD4 (human) enzyme inhibition. Q9UM07. recombinant PAD4, RCA probe fluorescence polarization. inhibition, % at 6.36 µM. 0.41% of 330,000 active;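 active = percent inhibition above a cutoff equal to the mean of all tested compounds plus 3 SD, cut at about 15% in these data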
PP5 inh: blocks human protein phosphatase 5 activity; purified PP5c, OMFP substrate fluorescence; inhibition, % at 6.7 µM; 0.18% of 320,000 active;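 active = inhibition above the campaign's mean inhibition across all tested compounds plus 3 SD, cut at about 9.5% in these data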
GSTO1 confirm: confirmation of human GSTO1 inhibitors; shares compounds with GSTO1 counter; recombinant GSTO1, probe fluorescence polarization; inhibition, % at 5.96 µM; 54% of 2,400 active;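 active = inhibition above the primary screen's cutoff, its mean inhibition plus 3 SD, cut at about 35% in these data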;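 also: loss of polarization as inhibitors block binding of rhodamine sulfonate ester activity probe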
GSTO1 recomb ABPP: inhibitors of recombinant human GSTO1. shares compounds with GSTO1 counter. gel ABPP SE-Rh probe fluorescence. inhibition, % at 1 µM. 30% of 130 active. AID 463110;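 active = inhibition of the enzyme GSTO1 above about 75%, limit read from the data; inactive = inhibition below that limit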
Numbers stand for hits; i = inactive; nt = not tested or not shown. Only some compounds are listed: those with a hit (about 2% of all), similar ones and a draw of the others.

SMILES | Apaf-1 inh | GSTO1 counter | Fh CTSL1 inh | UCH37 inh | PAD4 inh | PP5 inh | GSTO1 confirm | others
O=C1CC(O)(C(F)F)Oc2ccc3ccccc3c21 (configuration not stated) | i | 51 | i | i | i | i | 44
Cc1cc2ncn(N=Cc3cc(Br)ccc3O)c2cc1C | nt | nt | nt | i | nt | nt | nt
Cc1cccc(N=CC2=C(O)CC(C)(C)CC2=O)n1 | nt | nt | nt | i | nt | nt | nt
COc1cc2c(cc1OC)C(c1cc(Br)ccc1F)N(C(=O)CCl)CC2 (configuration not stated) | i | 86 | 89 | nt | i | i | 96 | GSTO1 recomb ABPP=87
Cc1ccc2nc(N(CCCN(C)C)C(=O)c3ccc4c(c3)CCCC4)sc2c1 | i | i | i | i | i | i | nt
CC(=O)NN1C(=O)/C(=C\c2ccc(Br)o2)SC1=S | i | 69 | i | i | i | i | 79
CCCCCCCN(C(=O)CCl)c1cccc(C)c1 | i | 97 | i | i | i | i | 96 | GSTO1 recomb ABPP=i
CCn1c(-c2ccccc2Cl)nn(CC(=O)Nc2cc(Cl)ccc2Cl)c1=S | i | 38 | i | i | i | i | i
COCC(=O)NN=Cc1ccc(OC/C=C/c2ccccc2)c(OC)c1 | nt | nt | nt | i | nt | nt | nt
CC(C)c1ccc(N(CC(=O)NN=Cc2ccc(OC3CSC3)cc2)S(=O)(=O)c2ccccc2)cc1 | nt | nt | nt | i | nt | nt | nt
CC(=O)Nc1sc(NN=Cc2ccccc2Cl)nc1-c1cccs1 | nt | nt | nt | i | nt | nt | nt
CC(=O)NN1C(=O)/C(=C/c2ccc(Br)o2)SC1=S | i | 64 | i | i | i | i | 78
O=C(NN=Cc1cc2c(cc1Cl)OCO2)c1ccc(Br)s1 | nt | nt | nt | i | nt | nt | nt
Cc1ccc2nc(/C(C#N)=C\c3ccc([N+](=O)[O-])o3)[nH]c2c1 | i | 39 | i | i | i | i | i
CC1(C)Cc2cccc(OCC(=O)Nc3cccnc3)c2O1 | i | i | i | i | i | i | nt
CC(=NNC(=O)Cc1ccccc1Cl)c1cccnc1 | nt | nt | nt | i | nt | nt | nt
CC(=NNC(=O)C1COc2ccccc2O1)c1ccc(Cl)s1 (configuration not stated) | nt | nt | nt | i | nt | nt | nt
CC(=NNC(=S)Nc1ccccc1C)c1cc2ccccc2o1 | nt | nt | nt | i | nt | nt | nt
CCCCCCN(C(=O)CCl)c1ccccc1 | i | 83 | i | i | i | i | 97 | GSTO1 recomb ABPP=83
COc1cccc(-c2nc(CCl)cs2)c1 | i | 83 | i | i | i | i | 95 | GSTO1 recomb ABPP=i
CN(C)CCN(C(=O)CCS(=O)(=O)c1ccccc1)c1nc2cc3c(cc2s1)OCO3 | i | i | i | i | i | i | nt
CCOC(=O)C1C2C=CC3(CN(c4ccccc4CC)C(=O)C13)O2 (configuration not stated) | i | i | i | i | i | i | nt
CSc1ccccc1NC(=O)COC(=O)c1ccccc1Cc1ccccc1 | i | 69 | i | i | i | i | i
COc1ccc(NS(=O)(=O)c2cccc(C(=O)NNC(=O)c3ccccc3O)c2)cc1 | i | 47 | i | i | i | i | i
CN(C)/C=N/NC(=O)c1ccccc1 | i | i | i | nt | i | i | nt
SMILES | Apaf-1 inh | GSTO1 counter | Fh CTSL1 inh | UCH37 inh | PAD4 inh | PP5 inh | GSTO1 confirm | others
FC(F)(F)c1ccc(C=NN2CCN(Cc3cccc4ccccc34)CC2)cc1 | nt | nt | nt | i | nt | nt | nt
Cc1ccc2[nH]c3c(c2c1)CCCC3NC(=O)CCl (configuration not stated) | i | 93 | i | nt | i | i | 99
NC(=O)c1cc(N)ccc1N1CCCC1 | 44 | 51 | i | i | i | i | i
O=C(NCc1ccccn1)Nc1ccccc1F | i | i | i | i | i | i | nt
Nc1ccc(C(=O)N2CCCC2)cc1 | i | i | i | i | i | i | nt
CC[C@H](C)/C=C/C1=CC2=C(Cl)C(=O)[C@@]3(C)OC(=O)C(C(=O)[C@H](C)[C@@H](C)O)=C3C2=CO1 | i | 47 | i | i | i | i | i
CCN(CC)C(=O)c1ccc(N)cc1 | i | 43 | i | i | i | i | i
CCOC(=O)c1ccc2c(c1)C1C=CCC1C(C(=O)O)N2 (configuration not stated) | i | 52 | i | i | i | i | 39
